CAL PDZ FP-1: CAL PDZ peptide-binding inhibitors, primary screen, biochemical, fluorescence polarization, Cer-tagged CAL PDZ, HTS; Golgi-associated PDZ and coiled-coil motif-containing protein (Homo sapiens), Q9HD26; purified CAL PDZ, TMR-peptide fluorescence polarization, 1 h; inhibition, % at 20 µM; 330,000 compounds, 0.02% hits;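 active = highest replicate inhibition of at least 40%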;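 note: plate controls were DMSO neutral control wells for no effect and unlabeled competitor peptide control wells for full effect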
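Material: tagged CAL PDZ protein CerCALP, purified; buffer or medium: sodium phosphate/NaCl buffer pH 7.4 with TCEP, IgG, Thesit; also added: fluorescent TMR peptide probe; schedule: 1 h incubation at room temperature before polarization reading; technique: fluorescence polarization from S- and P-plane intensities, G-factor corrected; control set: unlabelled peptide and DMSO controls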
ARNT-TACC3 inh: disruptors of ARNT/TACC3 protein interaction, primary screen, biochemical, AlphaScreen, single concentration. AlphaScreen His-ARNT PAS-B/GST-TACC3 binding, luminescence; TACC3 fragment carries E629A point mutation. inhibition, % at 9.99 µM. AID 623870, 2012. 390,000 compounds, 0.66% hits. Transforming acidic coiled-coil-containing protein 3 (Homo sapiens), Q9Y6A5;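 active = mean inhibition of replicates at least 50% and at least half of replicates each reaching 50%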;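 note: 0% = complete ARNT plus TACC3 wells and 100% = ARNT alone without TACC3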
CAL PDZ FP-2: untagged CAL PDZ binding inhibitors, primary screen, biochemical, fluorescence polarization, HTS. Golgi-associated PDZ and coiled-coil motif-containing protein (Homo sapiens), Q9HD26. inhibition, % at 24.9 µM. 300,000 compounds, 0.92% hits. AID 602252, 2012. purified CAL PDZ, TMR-peptide fluorescence polarization, 1 h;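 active = mean inhibition of at least 30% with at least half of replicates also reaching 30%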;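 note: 0% = DMSO neutral control and 100% = excess unlabeled competitor peptide PRC23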
* marks the source's active call; other numbers are inactive results; . = no result given; + = active, no number. Rows were chosen to be rich in hits. Some 1.2% of all compounds tested hit in one or more screens of this group.

SMILES	CAL PDZ FP-1	ARNT-TACC3 inh	CAL PDZ FP-2
CCOC(=O)N1CCc2[nH]c3ccc(C)cc3c2C1	-1.5	-4.7	-2.4
CCN(CC)c1ccc(CNc2nc3ccccc3n2CCN2CCCCC2)cc1	-0.4	20.3	42.6*
CCCCNC(=O)Nc1ccccc1CC	3.9	-16.3	69.1*
O=C(C[C@H]1CC[C@@H](NC(=O)c2ccc3c(c2)OCO3)[C@@H](CO)O1)NC1Cc2ccccc2C1	.	12.8	.
O=C1C(SCCO)=C(SCCO)C(=O)c2ccccc21	11.3	24.8	-6.8
C=CCOc1ccc(C2C(C(=O)c3ccco3)=C(O)C(=O)N2CCCN(CC)CC)cc1 (stereo not given)	-2.3	6.7	0.1
Cc1ccc(S(=O)(=O)N(C)C[C@@H]2Oc3ccc(NC(=O)C4CC4)cc3CC(=O)N([C@@H](C)CO)C[C@H]2C)cc1	.	5.9	.
O=C(C[C@H]1C[C@@H]2c3cc(NC(=O)c4cccnc4)ccc3O[C@@H]2[C@@H](CO)O1)NCCc1ccccc1	.	-5.0	.
S=C(NCCCn1ccnc1)Nc1cccc(Cl)c1	-1.1	41.6*	-18.0
COc1cc2[nH]c(=S)nc(NCCCOC(C)C)c2cc1OC	-1.7	54.9*	42.0*
CCN(CC)CCNC(=O)C(=O)Nc1ccc(C(=O)OC)cc1	-0.6	-4.2	+
C[C@H](CO)N1C[C@H](C)[C@H](CN(C)Cc2ccc3c(c2)OCO3)OCCCC[C@H](C)Oc2ccc(NC(=O)CCCN(C)C)cc2C1=O	.	5.3	.
CN1[C@H](C(=O)NC2Cc3ccccc3C2)[C@@H](CO)[C@@H]2Cn3c(ccc(C4=CCCC4)c3=O)[C@@H]21	.	-0.8	.
CO[C@H]1CN(C)C(=O)c2ccc(NC(=O)Nc3ccccc3)cc2OC[C@H](C)N(C(=O)CC2CC2)C[C@H]1C	.	-2.9	.
COc1ccccc1OCC(=O)NCCS(=O)(=O)N1CCN(c2ccc(F)cc2)CC1	0.2	0.5	54.4*
O=[N+]([O-])c1ccc(SCc2ccco2)cc1N1CCOCC1	-0.6	6.5	45.1*
Cc1ccc(NC(=S)N(CCCN2CCCC2)Cc2cccn2Cc2ccc(Cl)cc2)cc1C	-2.4	1.3	78.9*
Cc1cc([N+](=O)[O-])nn1CC(=O)N/N=C/c1ccccc1Br	-0.7	5.5	-3.7
COC(=O)CCC(=O)OC1(C)C(=O)C=C2C=C(C3CC3)N(CCN3CCOCC3)C=C2C1=O (stereo not given)	0.4	3.4	-1.0
Cc1ccnc(NC(=O)c2sc3cc(Cl)ccc3c2Cl)c1	-1.3	-9.4	80.6*
COc1cccc(S(=O)(=O)N[C@H]2CC[C@H](CC(=O)NCc3ccc(Cl)cc3)O[C@H]2CO)c1	.	-14.3	.
C[C@H]1CCCCO[C@H](CN(C)Cc2ccc3c(c2)OCO3)[C@@H](C)CN([C@@H](C)CO)C(=O)c2cc(NS(C)(=O)=O)ccc2O1	.	-2.2	.
C[C@H]1CN([C@@H](C)CO)S(=O)(=O)c2ccc(-c3ccc(F)cc3)cc2O[C@@H]1CN(C)C(=O)C1CCCCC1	.	3.6	.
C[C@H](NC(=O)C[C@H]1CC[C@@H](NC(=O)Nc2ccc3c(c2)OCO3)[C@H](CO)O1)c1ccccc1	.	5.8	.
CCc1nc2ccccc2n1CC(O)COCC1CC=CCC1 (stereo not given)	-0.2	-0.5	43.0*
SMILES	CAL PDZ FP-1	ARNT-TACC3 inh	CAL PDZ FP-2
O=c1c2ccccc2nc2n1CCC2	22.2	-22.1	5.2
C[C@@H]1CN([C@@H](C)CO)C(=O)c2cccc(NC(=O)Nc3ccc(C(F)(F)F)cc3)c2O[C@@H]1CN(C)Cc1ccncc1	.	1.7	.
COc1cc(/C=N/NC(=O)C2COc3ccccc3O2)cc(OC)c1OC (stereo not given)	-1.8	-1.4	-2.8
NC(=O)NC(CC(=O)NCCc1ccccn1)c1ccccc1Cl (stereo not given)	-4.1	-1.8	-0.2
O=C(NCc1cccnc1)Nc1cccc(C(F)(F)F)c1	-1.6	-0.6	-4.9
O=C(Nc1nc(-c2ccccn2)cs1)c1cccc(-n2cnnn2)c1	0.5	70.5*	16.0
CSC(=S)N/N=C/c1ccc(Br)cc1	-0.4	2.0	3.7
C[C@H](CO)N1C[C@H](C)[C@@H](CN(C)Cc2ccncc2)OCCCC[C@H](C)Oc2ccc(NS(=O)(=O)c3ccccc3)cc2C1=O	.	-36.6	.
Cn1c(=O)cc(OCC(=O)NCCCN2CCN(Cc3ccccc3)CC2)c2ccccc21	-0.2	.	38.9*
Cc1ccc(S(=O)(=O)N(C)CC(=O)NCCCc2ccccc2)cc1	-1.3	-7.8	.
C[C@H]1CN([C@@H](C)CO)S(=O)(=O)c2ccc(-c3cncnc3)cc2O[C@@H]1CN(C)C	.	3.2	.
COc1ncnc2c1N[C@@](C)(O)c1c(F)c(F)c(F)c(F)c1S2	-1.3	3.7	46.4*
CCC(=O)Nc1ccc2c(c1)OC[C@H](C)N(C(=O)CC1CC1)C[C@H](C)[C@H](OC)CN(C)C2=O	.	-3.0	.
O=C(COC(=O)c1ccc(NC(=O)C2CC=CCC2C(=O)O)cc1)c1ccccc1 (stereo not given)	.	5.4	66.8*
COc1ccccc1NC(=O)N[C@@H]1CC[C@H](CCNC(=O)c2ccc3c(c2)OCO3)O[C@H]1CO	.	-7.0	.
C[C@@H]1CN([C@@H](C)CO)C(=O)c2cc(NS(=O)(=O)c3cccs3)ccc2O[C@@H](C)CCCCO[C@@H]1CN(C)S(=O)(=O)c1ccc(F)cc1	.	-15.5	.
O=C(Nc1ccccc1Cl)N1CCN(c2ccc3nnc(-c4ccccc4)n3n2)CC1	-4.7	1.5	57.0*
C[C@@H]1CN([C@@H](C)CO)C(=O)c2cc(NC(=O)c3ccncc3)ccc2O[C@@H](C)CCCCO[C@@H]1CN(C)C(=O)CCC(F)(F)F	.	-2.3	.
O=C(c1ccc2nc[nH]c2c1)N1CCc2ccccc2C1	-1.2	-2.6	53.5*
C[C@H]1CN([C@@H](C)CO)C(=O)c2cccc(NC(=O)c3ccncc3)c2O[C@@H]1CN(C)Cc1ccccc1	.	-7.0	.
c1ccc(Oc2ncnc3sccc23)cc1	-0.3	4.7	64.3*
Cc1ccc2nc(Cl)cc(=O)n2c1	0.0	-10.8	-1.9
CCOP(=O)(/C(C#N)=C(/O)c1ccccc1)c1ccccc1 (stereo not given)	-0.3	-7.3	122.5*
COc1ccc(C2CN=NC23CCc2ccccc2C3=O)cc1 (stereo not given)	-0.6	-3.7	-0.7
O=C(C[C@@H]1C[C@@H]2c3cc(NC(=O)c4ccc5c(c4)OCO5)ccc3O[C@@H]2[C@@H](CO)O1)NC1CCCC1	.	-9.5	.
SMILES	CAL PDZ FP-1	ARNT-TACC3 inh	CAL PDZ FP-2
COc1ccc(/C=C/C(=O)NC(=S)NNC(=O)c2cccnc2)cc1	-1.6	.	0.3
COc1ccc2c(CC(=O)Nc3ccccc3OC)coc2c1	0.4	-1.9	.
O=c1c(C=NCCCO)c(-c2ccccc2)[nH]n1-c1nc2ccccc2s1	-3.3	8.7	.
Cc1ccc2nc(COC(=O)c3ccc(Cl)nc3)cc(=O)n2c1	-0.1	0.0	45.7*
Oc1c(CN2CCOCC2)cc(CN2CCOCC2)c(O)c1O	0.0	13.3*	0.0
COc1ccc(NC(=O)N(C)C[C@H]2Oc3ccc(NC(=O)Nc4ccc(C(F)(F)F)cc4)cc3C(=O)N([C@@H](C)CO)C[C@H]2C)cc1	.	-1.6	.
O=S(=O)(N[C@H]1CC[C@H](CCn2cc(-c3cccc(F)c3)nn2)O[C@H]1CO)c1ccccc1	.	-0.9	.

Source: PubChem BioAssay
